# Published values pooled from the literature.
# Protocols differ between the studies behind these lines.
# Target: Serine/threonine-protein kinase MAK (MAK, Homo sapiens, UniProt P20794)
# One construct used (P20794 1-623): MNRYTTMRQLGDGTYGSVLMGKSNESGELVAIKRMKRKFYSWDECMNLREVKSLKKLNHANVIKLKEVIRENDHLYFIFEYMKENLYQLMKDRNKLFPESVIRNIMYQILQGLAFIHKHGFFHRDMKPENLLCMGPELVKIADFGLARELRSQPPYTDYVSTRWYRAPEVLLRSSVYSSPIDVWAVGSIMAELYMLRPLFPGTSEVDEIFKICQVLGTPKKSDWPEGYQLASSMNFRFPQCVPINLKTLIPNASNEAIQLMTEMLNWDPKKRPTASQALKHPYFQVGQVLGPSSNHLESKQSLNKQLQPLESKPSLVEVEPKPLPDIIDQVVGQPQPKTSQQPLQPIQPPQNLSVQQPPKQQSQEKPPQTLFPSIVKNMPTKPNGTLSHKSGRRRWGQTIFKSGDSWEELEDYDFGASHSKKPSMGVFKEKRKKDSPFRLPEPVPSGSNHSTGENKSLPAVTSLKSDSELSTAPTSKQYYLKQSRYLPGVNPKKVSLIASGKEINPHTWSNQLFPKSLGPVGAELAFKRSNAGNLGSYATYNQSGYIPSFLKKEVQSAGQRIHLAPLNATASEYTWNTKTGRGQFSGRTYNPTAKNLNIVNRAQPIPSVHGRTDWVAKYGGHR
SMILES,observed,mode,method,concentration,measurement,result
Cc1sc(C(=O)NC2COC2)cc1-n1cc(NC(=O)Nc2c(F)cccc2Cl)cn1,enzyme activity,inhibitor,,10 µM,remaining activity,120%
CC(C)CC(=O)N1CCc2nc(-c3ccc(Br)cc3)nc(N(C)Cc3ccccc3)c2C1,cell-free assay,,competition with immobilised ligand,0.1 µM,remaining binding,99%
Cc1ccc(C(=O)NCc2ccsc2)cc1C#Cc1cn(C(C)C)c2ncnc(N)c12,enzyme activity,inhibitor,,1 µM,activity vs control,120%
CN1CC(Oc2cnc(C#N)cc2-c2ccn3nc(NC(=O)C4CC4)cc3c2)C1,enzyme activity,inhibitor,,1 µM,inhibition,3%
Nc1ncnc2occ(-c3ccc(NC(=O)Nc4cc(C(F)(F)F)ccc4F)cc3)c12,cell-free assay,,,20 µM,remaining signal,7.9%
Cc1ccc(C(=O)Nc2ccc(CN3CCN(C)CC3)c(C(F)(F)F)c2)cc1C#Cc1cnc2cccnn12,enzyme activity,,,23.5 nM,remaining activity,93%
O=C(Nc1cnn(-c2csc(C(=O)NC3COC3)c2)c1)Nc1c(F)cccc1Cl,enzyme activity,inhibitor,,5 µM,remaining activity,97.6%
NS(=O)(=O)c1cc(NC(=O)C2(c3ccccc3Cl)CC2)ccc1Oc1cccc(Cl)c1,binding,,competition with immobilised ligand,1 µM,remaining binding,89%
